# Test results: ChEMBL document CHEMBL1140626, “Quantitative structure-activity relationship of peptides binding to the class II major histocompatibility complex molecule Aq associated with autoimmune arthritis” (J Med Chem, 2007)
# Experiments:
# Type in all cases: cell-based
# [1] = Displacement of biotinylated CLIP peptide from H-2Aq expressed in M12Q 14-7 cells at 250 uM
# In short: (§1)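 Competition binding on M12Q 14-7 cells transfected with H-2Aq. Test peptide (seven levels, 750 to 1 µM) co-incubated 2.5 h at 37 °C with biotinylated CLIP at 5 µM. After washing, cells were stained with streptavidin-PE and read by flow cytometry. % inhibition was taken from gated mean fluorescence against the no-inhibitor control, after subtracting the no-CLIP background. Duplicates, repeated once; duplicate averages were used.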
# [2] = Displacement of biotinylated CLIP peptide from H-2Aq expressed in M12Q 14-7 cells at 83 uM; in short: as §1
# [3] = Displacement of biotinylated CLIP peptide from H-2Aq expressed in M12Q 14-7 cells at 28 uM; in short: as §1
Substance,inhibition [1],inhibition [2],inhibition [3]
Ac-IAAFKADSK-NH2,53%,36%,31%
Ac-IAMFKMRSK-NH2,78%,63%,40%
Ac-IAMFKSVNK-NH2,50%,32%,19%
Ac-IATFKTYYK-NH2,70%,58%,38%
Ac-IAVFKMVRK-NH2,70%,59%,42%
Ac-IMMFKMSDK-NH2,30%,17%,4%
Ac-IMMFKTDVK-NH2,16%,24%,10%
Ac-IMMFKVRRK-NH2,74%,52%,36%
Ac-IMSFKTRDK-NH2,54%,27%,15%
Ac-IMTFKAVYK-NH2,72%,59%,47%
Ac-IMTFKMYVK-NH2,48%,40%,13%
Ac-ISAFKTNRK-NH2,84%,61%,42%
Ac-ISTFKARVK-NH2,74%,58%,39%
Ac-ITMFKMDRK-NH2,62%,46%,26%
Ac-ITMFKVVYK-NH2,59%,50%,35%
Ac-ITSFKMRYK-NH2,80%,69%,50%
Ac-ITTFKSSSK-NH2,20%,6%,6%
Ac-IVAFKTVVK-NH2,41%,27%,22%
Ac-IVSFKAYRK-NH2,51%,61%,49%
